According to the EternaBench riboswitch data:

System: MS2 coat protein
Assay: apparent Kd, MS2 coat protein; higher = weaker binding; RNA-MaP array; FMN 200 µM where present
How it was run: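 Stalled E. coli RNA polymerase transcribed the designs on Illumina sequencing-chip clusters. SNAP-549-labelled MS2 coat protein was titrated from 0.7 or 1.5 nM, doubling to 3 µM, without and then with constant ligand, in 100 mM Tris-HCl pH 7.5, 80 mM KCl, 4 mM MgCl2, BSA, DTT, yeast tRNA and Tween-20. Per-cluster binding curves were fitted to green signal normalised to red-channel RNA signal and control-cluster median Fmax. The apparent Kd is the median of the filtered fits.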

[1] = designed as: OFF switch for flavin mononucleotide, no ligand
[2] = ligand present: flavin mononucleotide, designed as: OFF switch for flavin mononucleotide
[3] = designed as: ON switch for flavin mononucleotide, no ligand
[4] = ligand present: flavin mononucleotide, designed as: ON switch for flavin mononucleotide

Sequence: CUAGUACAUGAGGAUCACCCAUGUCAGGAUAUUGGAUAUGACAUGGAAAACAUGUUUACAAGAAGGGACUAUAG
- apparent Kd [1]: 285 nM
- apparent Kd [2]: 290 nM

Sequence: AUUUAGUGCGAGAAGGCGUGGUCACAUGAGGAUCACCCAUGUCAGUACACGAGGAUAUCGAUUCACUGUGUUAAUACAAGUGAC
- apparent Kd [3]: 77.9 nM
- apparent Kd [4]: 6.68 nM

Sequence: AAUUGAGAGCAGGAUAUAUUCCUGAUGUAUGAAGUAGAAGGGCUCACAUGAGGAUCACCCAUGUGAUCCUGAAU
- apparent Kd [1]: 16.1 nM
- apparent Kd [2]: 18 nM

Sequence: GUCUCGAUGUAAGGAUAUGCAGUGGAUAACACUGCAGAAGGUACAUGAGGAUCACCCAUGUAACUCUAAUAAUAAUAACGAGAC
- apparent Kd [1]: 13.1 nM
- apparent Kd [2]: 17.3 nM

Sequence: GCUGGACGAGGAUAUACAUAACGUGCUUCGGCACGAGAUCUACAUGAGGAUCACCCAUGUAGAAGGUGUCCAGC
- apparent Kd [1]: 13.7 nM
- apparent Kd [2]: 16.2 nM

Sequence: ACAUGAGGAUCACCCAUGUGGAGUGAAGAAGGUAGAUACUUAUGACUCUCCCAUGUACAUAGGACUGAGGAUAUUCUAAUAAUU
- apparent Kd [3]: 30.8 nM
- apparent Kd [4]: 24 nM

Sequence: CCUCAGUAAGGAUAUCAGCUUAGUAGGUUGGUAAUGAGAGCUGAGAAGGUACAUGAGGAUCACCCAUGUUAGUU
- apparent Kd [1]: 26.1 nM
- apparent Kd [2]: 80.8 nM

Sequence: AUUUUGUCAGGAUAUGAGUAGUAGGACGAAAGUGUUAUUAUUUAGAAGGGACAUGAGGAUCACCCAUGUUUUCC
- apparent Kd [1]: 12.7 nM
- apparent Kd [2]: 16.7 nM

Sequence: UAUUAUUUGGAGAAGGACAUGAGGAUCACCCAUGUCGCCGGGCCCGGGAAACCGGGCCCGGCCAUGUAGGAUAUCCGGGUGGUA
- apparent Kd [1]: 12.7 nM
- apparent Kd [2]: 13.6 nM

Sequence: GUCAGCUCGUGAGGAUAUACAACACUGCUUCGGCAGUAUAUUAAGAUCACAUGAGGAUCACCCAUGUAGAAGGCACGAGCUGAU
- apparent Kd [1]: 15 nM
- apparent Kd [2]: 284 nM

Sequence: CUCAUGUAAGGAUAUCAGUAGUAAAAAAAUAAAAUUACUACUGAGAAGGUACAUGAGGAUCACCCAUGUCCUUG
- apparent Kd [1]: 38.8 nM
- apparent Kd [2]: 21.6 nM

Sequence: CUUUUGUGAGGAUAUUAGUUGUAAAUAAAUAAAAUUACUACUGAGAAGGCACAUGAGGAUCACCCAUGUUCCUC
- apparent Kd [1]: 33.3 nM
- apparent Kd [2]: 161 nM

Sequence: UUAGUGGUAGGAUAUCACCCAGGUUACAUGAGGAUCACCCAUGUGACUCAGCAGGCCAAGUGAGAAGGGCUGCUCC
- apparent Kd [1]: 22.3 nM
- apparent Kd [2]: 20 nM

Sequence: GAACAUGUCCGAGGAUAUCUGAGAUCAUUUUCAAGAGAAGGCGGACAUGAGGAUCACCCAUGUCUCUCCUCAUCAACUCCAAAU
- apparent Kd [1]: 6.95 nM
- apparent Kd [2]: 38.5 nM

Sequence: CCUCCACAUUAGGAUAUCGUCACACUAUUGUGACGAGAAGGAAUGACAUGAGGAUCACCCAUGUUAUCGUGAUG
- apparent Kd [1]: 19.4 nM
- apparent Kd [2]: 49.8 nM

Sequence: AAGACGUGGGAAGGAUAUCUGGAAUAUCGGUCGAGAGAAGGUCCCUCGACAUGAGGAUCACCCAUGUAACACGGUCUACCGUGG
- apparent Kd [3]: 472 nM
- apparent Kd [4]: 280 nM

Sequence: CCGCAAAAGCAGGAUAUCGUAUCGGAAACGAUACGAGAAGGGUUUACAUGAGGAUCACCCAUGUUCCUUAGCGG
- apparent Kd [1]: 29.1 nM
- apparent Kd [2]: 38 nM

Sequence: GGAUAGGACAGAGGAUAUACGUGCUAGAGAUACUAGCAAAAUUUCCUCACAUGAGGAUCACCCAUGUAGAAGGCUGUGCUAUCG
- apparent Kd [1]: 16.4 nM
- apparent Kd [2]: 343 nM

Sequence: CGUGAACGGACGCACUGUUUCCACAUGAGGAUCACCCAUGUGAAGGAUAUGACUGGCGCCACUUGUUAGAAGGUCACUGGGCGA
- apparent Kd [1]: 39.8 nM
- apparent Kd [2]: 71.1 nM

Sequence: ACCAUACAUGAGGAUCACCCAUGUUAGGAUAUGAGAGACCCACAUAGUCCUGGUAGCAUCAGAAGGAGCAGGGU
- apparent Kd [1]: 20.6 nM
- apparent Kd [2]: 23.7 nM

Sequence: ACGUUAAUUCGAGGAUAUCGGUGAUAUAUAUUACGAGAAGGCGAUAAUUGUGAUAAACUUAUAGACAUGAGGAUCACCCAUGUA
- apparent Kd [3]: 42.1 nM
- apparent Kd [4]: 38.2 nM

Sequence: UUUAUAAGAAAAUAAACGAAGUGGCCAGAAGGUGAAUGCCACAUGAGGAUCACCCAUGUUUCGAUCAAGGAUAUGGUUUCUCAC
- apparent Kd [3]: 400 nM
- apparent Kd [4]: 107 nM

Sequence: AAAUAAAACGAUCGGCGAUCCAAACAUGAGGAUCACCCAUGUAGAAGGCACUCUACAUAGUAGAGUGAGGAUAUACGAGAUCGA
- apparent Kd [1]: 22.1 nM
- apparent Kd [2]: 584 nM

Sequence: AUUAAACAUGAGGAUCACCCAUGUCAACAAAGUCGAGGAUAUGGGCAAAUAAAAUAAGAACCAGAAGGCGACUAAU
- apparent Kd [3]: 22.8 nM
- apparent Kd [4]: 16 nM

Sequence: UCGAUGCUAGGAUAUACUAAUACAACUACUGAAGUGUCUUCACAUGAGGAUCACCCAUGUAGAAGGAGCAUAUA
- apparent Kd [1]: 59.5 nM
- apparent Kd [2]: 46.8 nM

Sequence: GAAGCACGCACAGGAUAUCCGGCGGCGCUCGUCGGAGAAGGGUGACAUGAGGAUCACCCAUGUACGUGCAACUCAGUUUGAGAG
- apparent Kd [3]: 21.5 nM
- apparent Kd [4]: 13.9 nM

Sequence: GGAUGCAAAGAGAAGGGCUACUGGUUGAAACCUGCGGCCUCUGGAACAUGAGGAUCACCCAUGUAGCAGGAUAUCUUUACGUCA
- apparent Kd [1]: 173 nM
- apparent Kd [2]: 39.4 nM

Sequence: AAUUCACAUGAGGAUCACCCAUGUCAGGAUAUGGUUUCACGUUUUUCUUUGCUUGAGGCCAGAAGGGACAGCUA
- apparent Kd [1]: 62.8 nM
- apparent Kd [2]: 68.5 nM

Sequence: GCAAAAGUCCUGAGGGUAGGAGACAGAAGGGCACCGGGAUCACUCCACAUGAGGAUCACCCAUGUGCAGGAUAUGUCGGCUGAA
- apparent Kd [1]: 22.3 nM
- apparent Kd [2]: 327 nM

Sequence: AGUUACAUACUCAACAUGAGGAUCACCCAUGUACUCUCUUGUAAGGAUAUACAUUCGUAUUGAUAGUAGAAGGUACUAAUUAUG
- apparent Kd [3]: 50.9 nM
- apparent Kd [4]: 51.5 nM

Sequence: CUGGAAGUCACAGGAUAUCCGGACACAUGUCCAGGAGAAGGGUGAGUAGUUUCACAUGAGGAUCACCCAUGUGGCGGUUCCAGA
- apparent Kd [3]: 264 nM
- apparent Kd [4]: 21.2 nM

Sequence: UUACGUCCCGUUUACAUGAGGAUCACCCAUGUCGAAAGAGCGGAGGAUAUGCUACCUAGUUGGUAGCAGAAGGCUGCAACGUCG
- apparent Kd [3]: 35.2 nM
- apparent Kd [4]: 46.5 nM

Sequence: CUCAUGUGAGGAUAUUCGGGCGGGCUCGUUUGGGUUUGUUUGGAGAAGGUACAUGAGGAUCACCCAUGUGCUGG
- apparent Kd [1]: 218 nM
- apparent Kd [2]: 77.8 nM

Sequence: UCCGCGCGCGUAGGAUAUACAUGAGGAUCACCCAUGUACCCAGAUGGCUUCCUGAAUCUUGCAAUGUAGAAGGACGCCCGUGGG
- apparent Kd [1]: 37.9 nM
- apparent Kd [2]: 42.5 nM

Sequence: UGCGGAUAUCGAGGAUAUGCGACGGGUUCUCACAUGAGGAUCACCCAUGUCCGCGGGCCUCAAAAGCAGAAGGCGAGUUCGGUU
- apparent Kd [3]: 376 nM
- apparent Kd [4]: 10.6 nM

Sequence: AAUAAACUCACAGGAUAUAGCAUAAGUCGCGUGAACUUACAGGCGACUAUGCUAGAAGGGUGACCACAUGAGGAUCACCCAUGU
- apparent Kd [3]: 805 nM
- apparent Kd [4]: 158 nM
